Experimental data published in the M2OR odorant receptor database.
Positions count from the first letter of the chain named.

Columns and labels:
Conditions in all cases: stereoisomer not certain
OR2M5 V105T M154T G255A = system: OR2M5 V105T M154T G255A
Summary of the method: (§1)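 Transient luciferase assays in mammalian cell lines were common, though methods varied by source. The values come from published papers and their supplementary material, with extra details from the original authors when needed. Responsive refers to a measured signal the original authors judged statistically different from baseline, and non-responsive (inactive) to the remainder.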

[1] = system: OR2M5 V105T S119A A156G G255A
Summary of the method: as §1

OR2M5 V105T = system: OR2M5 V105T
Summary of the method: as §1

OR2M5 V198I = system: OR2M5 V198I
Summary of the method: as §1

OR2S2 (Homo sapiens) = target: T1, OR2S2 (Homo sapiens) (UniProt Q9NQN1)
T1 sequence (whole entry): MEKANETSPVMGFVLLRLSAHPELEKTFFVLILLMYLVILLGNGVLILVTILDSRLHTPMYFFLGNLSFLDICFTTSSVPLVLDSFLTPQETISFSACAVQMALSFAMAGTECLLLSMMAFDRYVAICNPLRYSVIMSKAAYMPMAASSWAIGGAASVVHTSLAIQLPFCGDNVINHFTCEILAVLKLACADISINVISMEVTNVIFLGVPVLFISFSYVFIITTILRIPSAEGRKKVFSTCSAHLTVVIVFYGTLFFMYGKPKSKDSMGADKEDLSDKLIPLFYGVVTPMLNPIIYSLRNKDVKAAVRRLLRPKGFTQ
Summary of the method: as §1

OR2T1 (Homo sapiens) = target: T2, OR2T1 (Homo sapiens) (UniProt O43869)
T2 sequence (whole entry): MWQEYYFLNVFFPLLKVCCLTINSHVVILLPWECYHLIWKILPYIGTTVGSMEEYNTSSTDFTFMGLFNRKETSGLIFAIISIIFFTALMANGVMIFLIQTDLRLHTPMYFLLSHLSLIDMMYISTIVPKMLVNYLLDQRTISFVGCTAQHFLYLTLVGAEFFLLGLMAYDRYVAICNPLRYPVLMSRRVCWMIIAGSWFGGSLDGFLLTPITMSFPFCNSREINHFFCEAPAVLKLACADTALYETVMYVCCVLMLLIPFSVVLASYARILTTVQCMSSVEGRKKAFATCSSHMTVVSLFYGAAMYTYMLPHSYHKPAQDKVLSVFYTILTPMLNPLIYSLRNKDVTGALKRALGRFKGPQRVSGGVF
Summary of the method: as §1

OR2T10 (Homo sapiens) = target: T3, OR2T10 (Homo sapiens) (UniProt Q8NGZ9)
T3 sequence (whole entry): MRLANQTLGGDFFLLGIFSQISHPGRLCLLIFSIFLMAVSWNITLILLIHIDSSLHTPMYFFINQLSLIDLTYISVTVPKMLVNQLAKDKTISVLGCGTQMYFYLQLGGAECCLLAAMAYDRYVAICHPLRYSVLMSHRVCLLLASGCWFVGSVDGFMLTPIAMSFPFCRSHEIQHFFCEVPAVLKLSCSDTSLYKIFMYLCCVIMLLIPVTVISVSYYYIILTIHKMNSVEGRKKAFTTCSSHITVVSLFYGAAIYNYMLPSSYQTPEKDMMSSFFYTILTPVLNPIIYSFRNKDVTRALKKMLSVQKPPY
Summary of the method: as §1

OR2T11 (Homo sapiens) = target: T4, OR2T11 (Homo sapiens) (UniProt Q8NH01)
T4 sequence (whole entry): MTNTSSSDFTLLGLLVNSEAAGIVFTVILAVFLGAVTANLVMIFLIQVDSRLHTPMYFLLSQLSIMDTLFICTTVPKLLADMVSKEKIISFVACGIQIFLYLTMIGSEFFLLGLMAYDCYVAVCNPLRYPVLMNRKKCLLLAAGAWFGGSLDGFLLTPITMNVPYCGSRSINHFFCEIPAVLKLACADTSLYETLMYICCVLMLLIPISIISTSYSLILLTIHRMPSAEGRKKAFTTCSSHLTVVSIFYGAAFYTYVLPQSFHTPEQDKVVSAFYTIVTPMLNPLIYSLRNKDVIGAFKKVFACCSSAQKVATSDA
Summary of the method: as §1

OR2T12 (Homo sapiens) = target: T5, OR2T12 (Homo sapiens) (UniProt Q8NG77)
T5 sequence (whole entry): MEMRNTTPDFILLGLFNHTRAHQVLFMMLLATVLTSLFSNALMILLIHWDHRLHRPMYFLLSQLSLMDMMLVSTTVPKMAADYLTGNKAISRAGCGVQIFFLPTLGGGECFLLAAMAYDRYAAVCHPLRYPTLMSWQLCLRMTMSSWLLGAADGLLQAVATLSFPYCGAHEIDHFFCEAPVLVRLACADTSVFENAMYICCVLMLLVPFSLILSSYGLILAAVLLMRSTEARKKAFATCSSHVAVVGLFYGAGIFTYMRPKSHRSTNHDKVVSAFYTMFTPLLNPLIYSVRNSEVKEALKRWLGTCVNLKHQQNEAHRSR
Summary of the method: as §1

OR2T2 (Homo sapiens) = target: T6, OR2T2 (Homo sapiens) (UniProt Q6IF00)
T6 sequence (whole entry): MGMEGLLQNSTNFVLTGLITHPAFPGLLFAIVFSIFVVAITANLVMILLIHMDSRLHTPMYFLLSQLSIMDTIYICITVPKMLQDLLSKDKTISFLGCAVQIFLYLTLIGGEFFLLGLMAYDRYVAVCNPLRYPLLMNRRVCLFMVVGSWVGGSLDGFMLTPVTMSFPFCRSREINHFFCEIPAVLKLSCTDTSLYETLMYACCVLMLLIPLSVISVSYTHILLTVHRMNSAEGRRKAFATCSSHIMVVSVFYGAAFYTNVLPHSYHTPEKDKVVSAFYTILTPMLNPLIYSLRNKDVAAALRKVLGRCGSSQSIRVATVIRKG
Summary of the method: as §1

OR2T27 (Homo sapiens) = target: T7, OR2T27 (Homo sapiens) (UniProt Q8NH04)
T7 sequence (whole entry): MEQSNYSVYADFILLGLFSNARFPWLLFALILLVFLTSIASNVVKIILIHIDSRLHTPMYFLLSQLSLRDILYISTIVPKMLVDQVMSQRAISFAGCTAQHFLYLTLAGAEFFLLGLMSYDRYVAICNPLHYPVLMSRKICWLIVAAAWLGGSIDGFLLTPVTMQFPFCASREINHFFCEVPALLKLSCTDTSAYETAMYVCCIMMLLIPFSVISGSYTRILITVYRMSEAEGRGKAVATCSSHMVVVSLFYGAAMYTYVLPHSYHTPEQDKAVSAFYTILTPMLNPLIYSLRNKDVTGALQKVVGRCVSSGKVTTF
Summary of the method: as §1

OR2T29 (Homo sapiens) = target: T8, OR2T29 (Homo sapiens) (UniProt Q8NH02)
T8 sequence (whole entry): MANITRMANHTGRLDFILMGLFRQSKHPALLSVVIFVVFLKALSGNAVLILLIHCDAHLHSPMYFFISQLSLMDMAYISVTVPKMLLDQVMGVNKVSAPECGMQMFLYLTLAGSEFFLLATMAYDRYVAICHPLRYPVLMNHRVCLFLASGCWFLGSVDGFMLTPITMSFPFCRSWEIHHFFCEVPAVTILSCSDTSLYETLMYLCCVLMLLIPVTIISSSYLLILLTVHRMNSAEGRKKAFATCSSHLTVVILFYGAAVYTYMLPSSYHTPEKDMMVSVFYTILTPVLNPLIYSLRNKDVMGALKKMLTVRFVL
Summary of the method: as §1

OR2T3 (Homo sapiens) = target: T9, OR2T3 (Homo sapiens) (UniProt Q8NH03)
T9 sequence (whole entry): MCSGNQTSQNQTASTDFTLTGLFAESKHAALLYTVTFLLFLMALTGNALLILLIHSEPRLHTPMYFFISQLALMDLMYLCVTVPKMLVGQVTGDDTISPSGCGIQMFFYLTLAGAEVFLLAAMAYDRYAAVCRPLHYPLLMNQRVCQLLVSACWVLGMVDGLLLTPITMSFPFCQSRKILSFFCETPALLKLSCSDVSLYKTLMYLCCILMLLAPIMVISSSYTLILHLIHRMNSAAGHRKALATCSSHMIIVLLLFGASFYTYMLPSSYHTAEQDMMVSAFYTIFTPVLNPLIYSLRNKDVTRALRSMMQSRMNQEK
Summary of the method: as §1

OR2M7 (Homo sapiens) = target: T10, OR2M7 (Homo sapiens) (UniProt Q8NG81)
T10 sequence (whole entry): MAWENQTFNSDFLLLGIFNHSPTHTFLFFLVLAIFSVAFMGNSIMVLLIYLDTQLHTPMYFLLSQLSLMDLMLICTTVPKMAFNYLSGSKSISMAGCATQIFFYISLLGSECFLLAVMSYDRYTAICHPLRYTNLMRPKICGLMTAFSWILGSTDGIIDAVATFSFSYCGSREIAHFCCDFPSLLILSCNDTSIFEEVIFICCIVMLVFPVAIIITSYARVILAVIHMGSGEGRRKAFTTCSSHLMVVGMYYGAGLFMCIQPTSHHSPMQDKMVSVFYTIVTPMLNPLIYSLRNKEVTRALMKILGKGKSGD
Summary of the method: as §1

OR2T2 L104F L262Q = system: T11, OR2T2 L104F L262Q
T11 sequence (whole entry): T6 sequence (whole entry) with L104F, L262Q
Summary of the method: as §1

OR2T2 L104F = system: T12, OR2T2 L104F
T12 sequence (whole entry): T6 sequence (whole entry) with L104F
Summary of the method: as §1

OR2T2 Q313H = system: T13, OR2T2 Q313H
T13 sequence (whole entry): T6 sequence (whole entry) with Q313H
Summary of the method: as §1

OR2T3 L256F = system: T14, OR2T3 L256F
T14 sequence (whole entry): T9 sequence (whole entry) with L256F
Summary of the method: as §1

Measured: odorant receptor agonist call

OR2M5 V198I, sequence (as listed by the source, stated change not applied): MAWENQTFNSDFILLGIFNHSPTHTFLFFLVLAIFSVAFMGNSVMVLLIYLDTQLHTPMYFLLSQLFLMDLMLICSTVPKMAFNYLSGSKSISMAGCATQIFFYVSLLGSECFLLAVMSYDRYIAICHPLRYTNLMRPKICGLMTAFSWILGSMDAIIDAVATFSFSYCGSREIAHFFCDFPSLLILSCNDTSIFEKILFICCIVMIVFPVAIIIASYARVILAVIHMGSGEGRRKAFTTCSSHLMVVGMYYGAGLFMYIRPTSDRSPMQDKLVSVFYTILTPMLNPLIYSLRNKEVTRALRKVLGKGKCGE
OR2M5 V105T, sequence (as listed by the source, stated change not applied): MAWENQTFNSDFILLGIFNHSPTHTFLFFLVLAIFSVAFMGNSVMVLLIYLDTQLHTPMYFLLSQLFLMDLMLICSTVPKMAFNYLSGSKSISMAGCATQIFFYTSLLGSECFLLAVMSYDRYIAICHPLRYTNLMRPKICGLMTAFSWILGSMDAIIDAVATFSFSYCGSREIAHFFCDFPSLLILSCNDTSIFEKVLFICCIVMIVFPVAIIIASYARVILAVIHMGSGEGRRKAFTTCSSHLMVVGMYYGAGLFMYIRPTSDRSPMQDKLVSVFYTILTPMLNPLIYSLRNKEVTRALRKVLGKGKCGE

CCC(S)C(C)CO (stereo not given)
not listed: OR2M7 (Homo sapiens) | OR2T2 L104F L262Q | OR2T2 L104F | OR2T2 Q313H | OR2T3 L256F
inactive: all other assays above

CCCCC(S)C(C)CO (stereo not given)
inactive: OR2M7 (Homo sapiens) | OR2S2 (Homo sapiens) | OR2T1 (Homo sapiens) | OR2T10 (Homo sapiens) | OR2T11 (Homo sapiens) | OR2T12 (Homo sapiens) | OR2T2 (Homo sapiens) | OR2T27 (Homo sapiens) | OR2T29 (Homo sapiens) | OR2T3 (Homo sapiens)

O=c1ccc2ccccc2o1
inactive: OR2M7 (Homo sapiens)

COc1cc(C(=O)O)ccc1O
inactive: OR2M7 (Homo sapiens)

CC12CCC(CC1=O)C2(C)C (stereo not given)
inactive: OR2M7 (Homo sapiens)

O=C1Cc2ccccc2O1
inactive: OR2M7 (Homo sapiens)

CC1=NC(C)C(C)S1 (stereo not given)
not listed: OR2M5 V105T M154T G255A | [1] | OR2M5 V105T | OR2M5 V198I
inactive: all other assays above

CCC(=O)O
inactive: OR2M7 (Homo sapiens)

C=C(C)C1CCC(C)C(=O)C1 (stereo not given)
inactive: OR2M7 (Homo sapiens)

CC(=O)c1c(C)c([N+](=O)[O-])c(C(C)(C)C)c([N+](=O)[O-])c1C
inactive: OR2M7 (Homo sapiens) | OR2S2 (Homo sapiens) | OR2T1 (Homo sapiens) | OR2T10 (Homo sapiens) | OR2T11 (Homo sapiens) | OR2T12 (Homo sapiens) | OR2T2 (Homo sapiens) | OR2T27 (Homo sapiens) | OR2T29 (Homo sapiens) | OR2T3 (Homo sapiens)

CCCCCCO
inactive: OR2M7 (Homo sapiens)

CCCCCCCC(C)=O
inactive: OR2M7 (Homo sapiens)

CC1=C(O)C(=O)OC1C (stereo not given)
not listed: OR2M5 V105T M154T G255A | [1] | OR2M5 V105T | OR2M5 V198I
inactive: all other assays above

CCCCCCCCO
inactive: OR2M7 (Homo sapiens)

CCCCCOC(=O)CCCCC
inactive: OR2M7 (Homo sapiens)

CCCCOC=O
inactive: OR2M7 (Homo sapiens)

CCC1OC(=O)C(O)=C1C (stereo not given)
not listed: OR2M5 V105T M154T G255A | [1] | OR2M5 V105T | OR2M5 V198I
inactive: all other assays above

CCC1OC(C)=C(O)C1=O (stereo not given)
not listed: OR2M5 V105T M154T G255A | [1] | OR2M5 V105T | OR2M5 V198I
inactive: all other assays above

CCCCOC(=O)C(C)OC(=O)CCC (stereo not given)
inactive: OR2M7 (Homo sapiens)

Cc1cnc(C)c(C)n1
not listed: OR2M5 V105T M154T G255A | [1] | OR2M5 V105T | OR2M5 V198I
inactive: all other assays above
